Series [1] has as its system Human immunodeficiency virus 1. The experiment in a line: Inhibition of 50% of the integrase-mediated catalysis of the V1/V2 substrate with 95% confidence interval. Type of series: functional.
In series [2] the test system is Human immunodeficiency virus 1. As to the kind of experiment: Inhibition of HIV replication by 50%. The series is classed as functional. The following applies: read-out: ED50 (the source's name).
Series [3] deals with Human immunodeficiency virus 1. The experiment in a line: Inhibition of 50% of the integrase-mediated catalysis of the Y-oligo substrate with 95% confidence interval. The series is classed as functional.
A short description of series [4]: Therapeutic index (ratio of CT5 to ED50). To be noted: for selectivity ratio: read-out: TI.
The test system of the next series is MT2. As to the kind of experiment: Inhibition of MT-2 cell growth by 5% or less over a 72 hr time period. The series is classed as functional, Homo sapiens. The essentials:
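Compounds dissolved in water, 95% ethanol or ethanol/DMSO, diluted in growth medium, filter-sterilized, 2-fold serial dilutions in triplicate. MT-2 cells (2 × 10^5) exposed 72 h at 37 °C; viability by neutral red dye uptake. CT5 = 5% growth inhibition (within 1 SD of untreated controls), taken from linear part of dose-response curve; reported as greater than top concentration when not reachable.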

For series [5], the system named is Human immunodeficiency virus 1. As to the kind of experiment: Inhibition of 50% of the integrase-mediated catalysis of the Y-oligo substrate. Type of series: functional.
The subject of series [6] is Human immunodeficiency virus 1. As to the kind of experiment: Inhibition of 50% of the integrase-mediated catalysis of the V1/V2 substrate. The series is classed as functional.

Structures are written as SMILES. A value given as a limit tells only on which side of the number the result lay.

A word on the IC50: it is the concentration needed to halve the response being measured. A lower IC50 goes with inhibition by little substance. On to `NC(=O)C(Cc1ccc(O)c(O)c1)C(Cc1ccc(O)c(O)c1)C(=O)O` (stereo not drawn), for which the IC50 was more than 10 µM in series [1] (Human immunodeficiency virus 1) and 2.84 µM in series [3] (Human immunodeficiency virus 1). In addition, the EC50 in series [2] (Human immunodeficiency virus 1) was found to be 49 µM. In addition, in series [4], the selectivity ratio came out at 2.5. The compound further yielded a CT5 in the series on MT2 of 123 µM.

For `CC(CCC(=O)O)C1CC[C@H]2[C@@H]3[C@H](OC(=O)/C=C/c4ccc(O)c(O)c4)CC4C[C@H](OC(=O)/C=C/c5ccc(O)c(O)c5)CC[C@]4(C)[C@H]3C[C@H](OC(=O)/C=C/c3ccc(O)c(O)c3)[C@]12C` (stereo partly drawn), the values for the IC50 in series [1] (Human immunodeficiency virus 1) and in series [3] (Human immunodeficiency virus 1) were 0.97 µM and 0.75 µM, respectively. The EC50 in series [2] (Human immunodeficiency virus 1) is more than 140 µM. Also, the selectivity ratio in series [4] was less than 1. This compound also displayed a CT5 with MT2 of 11.4 µM.

In the case of `O=C(OC(C(=O)O)C(OC(=O)c1ccsc1)C(=O)O)c1ccsc1` (stereo not drawn), the IC50 in series [5] and in series [6] was more than 10 µM throughout. For the same compound, in series [2] (Human immunodeficiency virus 1), the EC50 was more than 95 µM. Also, the selectivity ratio in series [4] was less than 1. This compound returned a CT5 with MT2 of 100 µM.

In the case of `O=C(O)C(Cc1ccc(O)c(O)c1)C(Cc1ccc(O)c(O)c1)C(=O)O` (stereo in doubt; 23b), the concentration for half-maximal inhibition (IC50) in series [1] turned out to be 0.23 µM; in series [3], 4.32 µM. Further, the EC50 in series [2] was 12.6 µM. In addition, the TI in series [4] is given as 6. This compound registered a CT5 with MT2 of 76 µM.

With `CCN(CC)C(=O)C(Cc1ccc(O)c(O)c1)C(Cc1ccc(O)c(O)c1)C(=O)O` (stereo not drawn), the IC50 in series [1] (Human immunodeficiency virus 1) is more than 10 µM; in series [3] (Human immunodeficiency virus 1), 5.27 µM. Also, the EC50 in series [2] (Human immunodeficiency virus 1) was 186 µM. The selectivity ratio in series [4] was 0.5. This compound also returned a CT5 in the series on MT2 of 93 µM.

In the case of `O=C(O)C(Cc1ccc(O)c(O)c1)C(Cc1ccc(O)c(O)c1)C(=O)O` (stereo in doubt; 24b), the values for the IC50 in series [1] (Human immunodeficiency virus 1) and in series [3] (Human immunodeficiency virus 1) were 0.44 µM and 2.78 µM, respectively. Also, the EC50 in series [2] stood at 1.9 µM. Besides, in series [4], the TI amounted to 37. In the series on MT2, this compound showed a CT5 of 71 µM.

As to `O=C(/C=C/c1ccc(O)c(O)c1)NCC(OC(=O)/C=C\c1ccc(O)c(O)c1)C(=O)O` (stereo not drawn), the IC50 worked out at 0.37 µM in series [1] (Human immunodeficiency virus 1) and 0.19 µM in series [3] (Human immunodeficiency virus 1). Moreover, the EC50 in series [2] (Human immunodeficiency virus 1) is 2 µM. For the same compound, the selectivity ratio in series [4] is 88. This compound also had a CT5 in the series on MT2 of 175 µM.

In the case of `CCCCCCCCCCNC(=O)C(Cc1ccc(O)c(O)c1)C(Cc1ccc(O)c(O)c1)C(=O)O` (stereo not drawn), the IC50 in series [1] (Human immunodeficiency virus 1) and in series [3] (Human immunodeficiency virus 1) was more than 10 µM each time. Also, the EC50 in series [2] (Human immunodeficiency virus 1) is more than 37 µM. The selectivity ratio in series [4] is less than 1. Further, the CT5 with MT2 came out at 34 µM.

Regarding `O=C(O)C(O)C(O)C(=O)O` (stereo not drawn), the IC50 in series [5] and in series [6] was more than 25 µM throughout. In series [2] (Human immunodeficiency virus 1), the EC50 is more than 1000 µM. In series [4], the selectivity ratio was less than 1. The same compound came in with a CT5 in the series with MT2 of more than 1000 µM.

For `O=C(/C=C/c1ccc(O)c(O)c1)Nc1cc(NC(=O)/C=C/c2ccc(O)c(O)c2)cc(C(=O)O)c1`, the EC50 in series [2] (Human immunodeficiency virus 1) was 4.6 µM. In addition, half-maximal inhibition in series [3] (Human immunodeficiency virus 1) (IC50) required 0.73 µM. The selectivity ratio in series [4] is 10. In the series on MT2, this compound registered a CT5 of 47 µM.

`O=C(OC(C(=O)O)C(OC(=O)c1cccs1)C(=O)O)c1cccs1` (stereo not drawn): the half-inhibitory concentration (IC50) in series [5] and in series [6] was more than 10 µM throughout. In series [2] (Human immunodeficiency virus 1), the EC50 was more than 190 µM. For the same compound, in series [4], the selectivity ratio was less than 1. The CT5 in the series on MT2 was more than 190 µM.

On to `O=C(/C=C\c1ccc(O)c(O)c1)NC(COC(=O)/C=C/c1ccc(O)c(O)c1)C(=O)O` (stereo not drawn), for which the IC50 in series [1] (Human immunodeficiency virus 1) was determined as 0.33 µM; in series [3] (Human immunodeficiency virus 1) it was 0.12 µM. In addition, the EC50 in series [2] turned out to be 2.5 µM. In addition, in series [4], the selectivity ratio was found to be 16. In the series on MT2, this compound returned a CT5 of 39 µM.

Turning to `CC(=O)Oc1ccc(/C=C/C(=O)OC(C(=O)O)C(OC(=O)/C=C/c2ccc(OC(C)=O)c(OC(C)=O)c2)C(=O)O)cc1OC(C)=O` (stereo not drawn), the results for the IC50 in series [1] (Human immunodeficiency virus 1) and in series [3] (Human immunodeficiency virus 1) were more than 10 µM and 15.7 µM, respectively. Moreover, the EC50 in series [2] (Human immunodeficiency virus 1) came out at 4 µM. Besides, in series [4], the selectivity ratio came out at 4.5. In addition, the CT5 in the series on MT2 was 18.6 µM.

For the compound `O=C(/C=C\c1ccc(O)c(O)c1)NC(CNC(=O)/C=C/c1ccc(O)c(O)c1)C(=O)O` (stereo not drawn), the values for the half-maximal inhibitory concentration (IC50) in series [1] (Human immunodeficiency virus 1) and in series [3] (Human immunodeficiency virus 1) were 0.83 µM and 0.57 µM, respectively. The EC50 in series [2] (Human immunodeficiency virus 1) stood at 35 µM. Also, in series [4], the selectivity ratio worked out at 1. The compound further returned a CT5 with MT2 of 35 µM.

Consider `O=C(O)C(=C\c1ccc(O)c(O)c1)/C(=C/c1ccc(O)c(O)c1)C(=O)O`, for which the concentration for half-maximal inhibition (IC50) stood at 0.83 µM in series [1] (Human immunodeficiency virus 1) and 2.19 µM in series [3] (Human immunodeficiency virus 1). In addition, the EC50 in series [2] (Human immunodeficiency virus 1) came out at 4.4 µM. In addition, the selectivity ratio in series [4] stood at 12. In the series on MT2, this compound yielded a CT5 of 55 µM.

Turning to `CC(CCC(=O)O)C1CC[C@H]2[C@@H]3CCC4C[C@H](OC(=O)/C=C/c5ccc(O)c(O)c5)CC[C@]4(C)[C@H]3C[C@H](OC(=O)/C=C/c3ccc(O)c(O)c3)[C@]12C` (stereo partly drawn), the EC50 in series [2] (Human immunodeficiency virus 1) was more than 17 µM. Further, in series [3] (Human immunodeficiency virus 1), the IC50 was 1.97 µM. In addition, the selectivity ratio in series [4] was less than 1. Further, the CT5 in the series on MT2 was 6.4 µM.

Values taken from ChEMBL document CHEMBL1135546, “Dicaffeoyltartaric acid analogues inhibit human immunodeficiency virus type 1 (HIV-1) integrase and HIV-1 replication at nontoxic concentrations” (J Med Chem, 2002).
